# Source: PubChem BioAssay
# Shown are actives, neighbours in structure and some others; about 4.1% of the full set was active somewhere.
# Apaf-1 inh = inhibitors of human Apaf-1 apoptosome, primary screen, biochemical, DEVD-Rh110 fluorescence, uHTS; Apoptotic protease-activating factor 1 (Homo sapiens), O14727; reconstituted apoptosome caspase-3 activity; inhibition, % at 20 µM; 330,000 compounds, 0.71% hits; AID 489030, 2010; active = inhibition of at least 40% at 20 µM;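 note: plate controls were DMSO wells for no effect and DEVD-CHO caspase inhibitor wells for full effect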
#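 detection = Rh110 fluorescence intensity | test system = biochemical Apaf-1 apoptosome reconstitution | also added = cytochrome c and DEVD-Rh110 substrate | schedule = 30 min plus 50 min, RT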
# CHOP UPR activ = activators of apoptotic CHOP UPR arm, primary screen, cell-based, CHO-CHOP luciferase reporter, luminescence, uHTS. 330,000 compounds, 0.34% hits. UPR activation; percent of tunicamycin response over DMSO baseline. activation, % at 10 µM;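 active = at 10 µM dose, activation of 40% or more, normalized to positive control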;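 note: 100% = tunicamycin at 10 µg/mL and 0% = DMSO alone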
#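 Assay system: CHO-CHOP cells, stable luciferase reporter of PERK-eIF2a-CHOP signalling / Buffer or medium: F12 plus 10% serum / Compound dosing: one dose, 10 µM in 0.5% DMSO / Times: 6 h compound treatment, 37 °C / Technique: luciferase luminescence / Read-out: % reporter activation, DMSO baseline versus tunicamycin full activation / Benchmarks: tunicamycin and DMSO controls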
# UBC13 inh = UBC13 polyubiquitin chain formation inhibitors, primary screen, biochemical, TR-FRET, uHTS | AID 485273, 2010 | 330,000 compounds, 0.47% hits | inhibition, % at 20 µM | Ubiquitin-conjugating enzyme E2 N (Homo sapiens), P61088; in the data active = inhibition above about 45%, passing the limit was not always enough
# UPR XBP1 act = activators of adaptive XBP1 UPR arm, primary screen, cell-based, CHO-XBP1 luciferase reporter, luminescence, uHTS; activation, % at 20 µM; AID 463104, 2010; IRE1-XBP1 UPR activation; percent of tunicamycin response, DMSO as zero; 330,000 compounds, 0.33% hits;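 active = versus positive control, 20 µM dose yields 30% or more activation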;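 note: 100% = tunicamycin at 10 µg/mL and 0% = DMSO only wells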
#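 Material: IRE1-XBP1 luciferase reporter CHO line / Quantity: one thousand reporter cells per well / Buffer or medium: F12 with 10% serum / Compound: 20 µM single concentration, DMSO 1% / Times: 6 h treatment, 37 °C / Detection: Steady-Glo luciferase glow luminescence, 10 min after reagent addition / Benchmarks: tunicamycin high, DMSO low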
# Mdm2-MdmX inh = inhibitors of human Mdm2-MdmX association, primary screen, cell-based, luminescence, split luciferase, SaOS-2, uHTS; inhibition, % at 8 µM; AID 485346, 2010; 330,000 compounds, 3% hits; Protein Mdm4 (Homo sapiens) + E3 ubiquitin-protein ligase Mdm2 (Homo sapiens), …; SaOS-2 split-luciferase Mdm2/MdmX complementation;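 active = inhibition of at least 50% at 8 µM in the primary screen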
# XBP1 UPR conf = IRE1-XBP1 UPR arm activators, confirmation, cell-based, CHO-XBP1 luciferase reporter, luminescence, single concentration; AID 485299, 2010; activation, % at 20 µM; shares compounds with UPR XBP1 act; 1,000 compounds, 63% hits;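 active = reporter signal at least 30% of the positive control's activation in two or more of four replicate wells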;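 note: plate controls were DMSO negative control for no effect and tunicamycin 10 µg/mL positive control for full effect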
# * hit, by the source's call; u = inconclusive; x = no result shown.
SMILES,Apaf-1 inh,CHOP UPR activ,UBC13 inh,UPR XBP1 act,Mdm2-MdmX inh,XBP1 UPR conf
COc1ccc2nc(C)cc(SCC(=O)N/N=C/c3cccc4ccccc34)c2c1,-2.9,26.6,-0.4,79.8*,47.0,125.9*
c1ccc(OCc2noc(CN3CCC(C4CCCCC4)C3)n2)cc1 (stereo unspecified),18.3,0.4,3.1,2.2,22.1,x
COc1ccc2nc(SCC(C)=O)c(C#N)cc2c1,2.7,1.4,-187.8,-2.1,-184.8,x
COc1cccc(C(=O)OCCN2CCOCC2)c1,-19.5,-0.6,8.0,-1.1,-28.1,x
CCOC(=O)/C=c1\s/c(=C\c2ccc(C)cc2)c(=O)n1CC(=O)NCc1ccco1,8.6,-0.1,-15.2,54.8*,29.8,0.5
CCCCC1=CC2=C(c3ccco3)C(=O)C(C)(OC(=O)c3ccc(OC)cc3)C(=O)C2=CN1CC(C)C (stereo unspecified),9.2,18.6,30.6,32.7*,-1.2,-1.7
O=C(NC1CCN(CC(=O)N(c2ccccc2)c2ccccc2)CC1)c1ccc([N+](=O)[O-])cc1,5.0,-1.5,11.2,0.9,23.3,x
O=C(Nc1ccc(Cl)cc1)Nc1ccccc1Sc1ncc([N+](=O)[O-])s1,4.2,11.6,-12.2,39.7*,-21.7,31.3*
COc1ccc(/C=N/Nc2nc(-c3cccnc3)nc3ccccc23)c(OC)c1,-6.3,6.6,16.8,37.2*,20.7,15.3
Cc1nc(C)c(-c2csc(Nc3ccc(N)cc3)n2)s1,-4.7,26.1,-9.8,3.6,-1.9,x
CC(CC(=O)N(CCC1=CCCCC1)c1c(N)n(Cc2ccccc2)c(=O)[nH]c1=O)c1ccccc1 (stereo unspecified),9.7,5.9,-9.3,39.7*,20.6,15.9
Cc1ccc(/C=C/C(=O)c2cc(Br)ccc2OC(=O)c2ccco2)cc1,29.9,3.1,-3.2,54.1*,39.5,107.8*
NC(=O)C1CCN(CC(=O)Nc2ccccc2C(=O)NC2CC2)CC1,2.4,-2.2,-2.7,0.9,1.5,x
C/C(=N/OC(=O)c1c(-c2ccccc2Cl)noc1C)c1cnccn1,1.3,4.2,-5.8,0.3,14.3,x
CCOc1ccc(C(C(=O)NC(C)(C)C)N(CCOC)C(=O)CCC(=O)Nc2ccccn2)cc1 (stereo unspecified),4.3,0.3,3.1,-3.4,-13.0,x
CCC(C)(C)NC(=O)c1ccc(Sc2nncn2C)c([N+](=O)[O-])c1,-2.4,2.2,5.7,-0.8,7.6,x
Nc1c(C(=O)NCc2ccccc2)c2nc3ccccc3nc2n1-c1ccc2c(c1)OCO2,18.1,3.5,-41.6,7.8,29.8,x
CS(=O)(=O)N(CC(=O)NCCC1=CCCCC1)c1ccc2c(c1)OCO2,-14.6,-1.5,-2.1,-3.1,11.5,x
CCc1ccc(NS(=O)(=O)c2c(C(=O)N3CCCCCC3)c(C)n(C)c2C)cc1,4.5,0.0,0.1,-3.4,1.9,x
O=S(=O)(c1ccc(Cl)c(NC(=S)N/N=C/c2ccc(O)cc2)c1)N1CCOCC1,-0.1,4.1,1.5,4.4,0.9,x
CCc1ccc(S(=O)(=O)Nc2ccncc2)cc1,2.5,1.3,-7.4,-3.0,4.9,x
COC(=O)c1ccc(C23CC4(C2)[C@H](CN(CC2CCCCC2)[C@@H]4c2ccccc2)C3c2ccccc2)cc1 (stereo partly specified),16.6,0.1,-7.6,0.3,-7.6,x
Cc1c(NC(=O)CSc2ccc(Cl)cc2)cccc1-c1nc2cc(Cl)ccc2o1,-12.6,8.6,-2.1,42.5*,10.2,58.8*
Cc1ccc(-c2nnn(CC(=O)N(Cc3cccs3)C(C(=O)NC3CCCCC3)c3ccco3)n2)o1 (stereo unspecified),5.9,0.8,-0.9,47.8*,34.7,38.5*
CCC/C(=N/Nc1ccc(Cl)cc1)c1cnnc(-c2ccccc2)n1,7.4,19.3,-7.8,66.3*,29.5,27.9*
SMILES,Apaf-1 inh,CHOP UPR activ,UBC13 inh,UPR XBP1 act,Mdm2-MdmX inh,XBP1 UPR conf
COc1ccccc1OCC(=O)Sc1ccc(C)cc1,-9.6,7.5,7.0,33.9*,-34.5,19.0
Cc1ccc(C(=O)NC(=C(Cl)Cl)S(=O)(=O)c2ccc(Cl)cc2)cc1,17.6,1.2,1.1,2.5,35.4,x
Cc1cccc2sc(NC(=O)C3CSC4(C)CCC(=O)N34)nc12 (stereo unspecified),1.7,-0.1,3.6,30.8*,25.0,-1.8
COC(=O)c1ccc(N2CCN(C)CC2)c(NC(=O)c2ccc(-c3ccc(Cl)cc3)o2)c1,13.2,10.5,u,44.6*,42.5,7.4
CC1=C(C(=O)OCc2ccccc2)C(c2ccc([N+](=O)[O-])cc2)NC(=O)N1CCCC(=O)O (stereo unspecified),-9.1,1.3,-10.1,52.9*,20.0,-1.0
O=C(CSc1nc2ccccc2c(=O)n1CCCN1CCOCC1)Nc1ccc(Br)cc1,20.5,0.8,0.2,-5.1,33.5,x
O=C(Cn1c2ccc(F)cc2c2nc3n(c(=O)c21)CCS3)Nc1ccc(Cl)cc1F,-18.1,-0.8,7.5,81.8*,37.2,33.5*
N#C/C(=C/c1ccc(N2CCCC2)c([N+](=O)[O-])c1)c1nc2ccccc2[nH]1,11.3,12.1,-119.8,131.4*,37.0,87.2*
COc1ccc(OC)c(Nc2nc(NCc3ccco3)nc(N)c2[N+](=O)[O-])c1,-1.4,0.8,-8.0,55.1*,41.4,61.8*
CC(C)N(C(=O)[C@H]1CC(CC(=O)NCCCN(C)C)C(=O)N2CCc3c([nH]c4ccccc34)[C@]12C)C(C)C (stereo partly specified),17.0,-0.2,3.3,0.1,12.4,x
COc1ccc(/C=C/C(=O)NC(=S)NCCc2ccc(OC)c(OC)c2)cc1,-10.6,-0.7,5.0,69.3*,31.3,1.1
CC(=O)Nc1ccccc1OCc1cnc(Cl)s1,10.7,-1.1,2.6,0.0,1.1,x
C/C(=N\N=C(N)N)c1ccc(Cl)cc1Cl,-0.1,-2.3,9.2,1.1,27.6,x
CC(C)N1CN(c2ccccc2)C(=S)N(c2ccccc2)C1,-23.5,-0.1,-2.5,-3.0,12.5,x
